By EC50 is commonly meant the concentration that produces a half-maximal response. One may read the CC50 as the concentration giving 50% cytotoxicity. The IC50 is the concentration at which inhibition is half-maximal.

SMILES strings stand for the structures.

Here are results for 23 molecules from ChEMBL document CHEMBL1142384, “Gamma-carboline derivatives with anti-bovine viral diarrhea virus (BVDV) activity” (Bioorg Med Chem, 2008).

For data set [1], the system named is Bovine viral diarrhea virus 1. Put plainly: Antiviral activity against BVDV infected in MDBK cells assessed as reduction in viral induced cell destruction by MTT assay. In kind it is functional, organism-based. The settings on record: Bovine viral diarrhea virus isolates and strains. The method, boiled down:
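BVDV (Nose strain) infected MDBK cells (1 × 10^4 cells/well) at multiplicity of infection 0.01. Cells incubated at 37 °C with various compound concentrations for 3 days. Viability of infected cells read by MTT.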
For orientation: Formazan colour is commonly taken as a measure of viable cells.

A short description of data set [2]: Selectivity index, ratio of CC50 for MDBK cells to EC50 for BVDV infected in MDBK cells. In kind it is functional. The method, boiled down: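 MDBK cells (1 × 10^4/well) were infected with BVDV Nose strain at MOI 0.01, or mock-infected, and held at 37 °C with various compound concentrations for 3 days. EC50 was taken from the reduction of virus-induced cell destruction, measured as MTT viability of infected cells. CC50 was taken from the reduction of viable cell number, measured by LDH in mock-infected cells. SI = CC50/EC50.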

A short description of data set [3]: Cytotoxicity against mock-infected MDBK cells by LDH method. It is filed as cell-based, Bos taurus. The conditions noted are these: cattle. In outline:
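Mock-infected MDBK cells (1 × 10^4 cells/well) incubated at 37 °C with various compound concentrations for 3 days. Viability measured by the LDH method.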

For the next data set, the system named is HL-60. Nature of the data set: Growth inhibition of human HL60 cells. It is filed as functional, cell-based.

Turning to `Cc1cc2[nH]c3ccccc3c2cn1`, in data set [1], the EC50 was 2.2 µM. Further, the “Ratio CC50/EC50” value in data set [2] came to 31.8. The same molecule registered a CC50 in data set [3] of 70 µM.
With `c1ccc2c(c1)[nH]c1cccnc12`, the EC50 in data set [1] is more than 100 µM. Also, in data set [3], the CC50 was more than 100 µM.
With `c1ccc2c(c1)[nH]c1cnccc12` [NORHARMANE], in data set [1], the EC50 worked out at 8.8 µM. In data set [3], this molecule showed a CC50 of 78 µM.
With `Cc1cncc2c1[nH]c1ccccc12`, the half-maximal effective concentration (EC50) in data set [1] worked out at 0.55 µM. In data set [2], the “Ratio CC50/EC50” value worked out at 38.2. The molecule also returned a cytotoxic concentration (CC50) in data set [3] of 21 µM.
Turning to `CCCn1c2ccccc2c2cnccc21`, in data set [1], the EC50 was 8.2 µM. In data set [3], this molecule had a CC50 of 26 µM.
Take `Cc1cccc2[nH]c3ccncc3c12`: the concentration giving a half-maximal response (EC50) in data set [1] worked out at 1.2 µM. Further, the “Ratio CC50/EC50” value in data set [2] is 13.3. This molecule had a CC50 in data set [3] of 16 µM.
Take `c1ccc2c(c1)Cc1ccccc1-2` [FLUORENE]: the 50% effective concentration (EC50) in data set [1] stood at 71 µM. In data set [3], the half-maximal cytotoxic concentration (CC50) is more than 100 µM.
The corresponding values for `c1ccc2c(c1)oc1ccccc12` [DIBENZOFURAN] are 58 µM and more than 100 µM.
As to `Cn1c2ccccc2c2cnccc21`, the EC50 in data set [1] amounted to 0.26 µM. Further, in data set [2], the “Ratio CC50/EC50” value is 111.5. In data set [3], this molecule had a CC50 of 29 µM.
The corresponding values for `Cc1ccc2[nH]c3ccncc3c2c1` are 3 µM, 4 and 12 µM.
As to `CCCCCCn1c2ccccc2c2cnccc21`, the 50% effective concentration (EC50) in data set [1] is more than 7.4 µM. For the same molecule, it took 7.4 µM to reach half-maximal cytotoxicity in data set [3] (CC50).
As to `Cc1nccc2[nH]c3ccccc3c12`, the half-maximal effective concentration (EC50) in data set [1] is 0.58 µM. In the data set with HL-60, this molecule yielded a half-maximal inhibitory concentration (IC50) of 15.3 µM. The “Ratio CC50/EC50” value in data set [2] amounted to 16.7. This molecule also came in with a 50% cytotoxic concentration (CC50) in data set [3] of 9.7 µM.
In the case of `CCN(CC)CCn1c2ccccc2c2cnccc21`, in data set [1], the EC50 was determined as 8.9 µM. Besides, in data set [3], the half-maximal cytotoxic concentration (CC50) was determined as 10 µM.
Turning to `CCn1c2ccccc2c2cnccc21`, the EC50 in data set [1] amounted to 2 µM. Further, the CC50 in data set [3] was found to be 29 µM.
Consider `CC(C)n1c2ccccc2c2cnccc21`, for which the EC50 in data set [1] came out at 11 µM. Moreover, in data set [3], it took 30 µM to reach half-maximal cytotoxicity (CC50).
As for `Cn1ccc2nc3ccccc3c-2c1`, the EC50 in data set [1] was 4.3 µM. Also, in data set [2], the “Ratio CC50/EC50” value came to 15.1. In data set [3], this molecule showed a 50% cytotoxic concentration (CC50) of 65 µM.
Consider `c1ccc2c(c1)[nH]c1ccncc12`, for which, in data set [1], the EC50 is 2 µM. The same molecule yielded a concentration for half-maximal inhibition (IC50) in the data set on HL-60 of 11.4 µM. In data set [3], it took 40 µM to reach half-maximal cytotoxicity (CC50).
Consider `Cc1cccc2c1[nH]c1ccncc12`, for which the half-maximal effective concentration (EC50) in data set [1] was determined as 1.7 µM. Also, the “Ratio CC50/EC50” value in data set [2] was determined as 14.1. In addition, the CC50 in data set [3] was 24 µM.
On to `CCCCn1c2ccccc2c2cnccc21`, for which, in data set [1], the EC50 stood at 9.2 µM. In data set [3], this molecule had a CC50 of 14 µM.
With `c1ccc2c(c1)[nH]c1ncccc12`, in data set [1], the concentration for a half-maximal effect (EC50) worked out at 93 µM. In data set [3], the CC50 is more than 100 µM.
The corresponding values for `c1ccc(Cn2c3ccccc3c3cnccc32)cc1` are 8.7 µM and 11 µM.
As for `Cc1ccc2c(c1)[nH]c1ccncc12`, the EC50 in data set [1] stood at 1.1 µM. Moreover, in data set [2], the “Ratio CC50/EC50” value came to 21.8. For the same molecule, the CC50 in data set [3] was found to be 24 µM.
`c1ccc2c(c1)[nH]c1ccccc12` [CARBAZOLE]: in data set [1], the EC50 is 64 µM. The same molecule yielded a CC50 in data set [3] of more than 100 µM.
